For the assay, the target named is Nuclear receptor subfamily 5 group A member 2 (Homo sapiens) (UniProt O00482). In words: StAR luciferase signal decrease with LRH-1 – cell-based, StAR promoter, luminescence, assay provider, powder samples, LRH-1 inverse agonist project, late-stage follow-up (AID 504933). Conditions: HEK293T LRH1 + StAR-luciferase reporter, 20 h. In a few lines: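 system = HEK293T with LRH1 plus StAR luciferase reporter | times = 24 h bulk transfection before re-plating, then 20 h compound exposure | benchmarks = DMSO vehicle-treated wells as normalisation reference | compound = Nine-point dilution series topping at 10 µM, plus single 10 µM test | detection = luciferase reporter luminescence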
Nuclear receptor subfamily 5 group A member 2 (Homo sapiens), sequence (O00482 whole entry, looked up): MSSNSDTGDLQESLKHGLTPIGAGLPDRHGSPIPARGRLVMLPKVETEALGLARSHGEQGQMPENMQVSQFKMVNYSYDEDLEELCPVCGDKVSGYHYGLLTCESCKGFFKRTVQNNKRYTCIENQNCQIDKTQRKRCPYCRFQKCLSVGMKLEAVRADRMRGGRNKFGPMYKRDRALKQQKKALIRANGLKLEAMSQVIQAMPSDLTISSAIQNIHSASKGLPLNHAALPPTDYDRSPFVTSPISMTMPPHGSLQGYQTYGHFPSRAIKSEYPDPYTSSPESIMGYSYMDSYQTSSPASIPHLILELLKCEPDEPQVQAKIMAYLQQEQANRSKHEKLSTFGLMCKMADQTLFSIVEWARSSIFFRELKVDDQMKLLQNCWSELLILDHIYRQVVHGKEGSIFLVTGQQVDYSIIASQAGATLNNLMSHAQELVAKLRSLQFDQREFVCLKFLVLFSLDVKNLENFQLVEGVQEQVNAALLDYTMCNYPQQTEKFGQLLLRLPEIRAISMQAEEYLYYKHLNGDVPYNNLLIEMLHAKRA
Background: A reporter such as luciferase makes a cellular process visible.

As a reminder, the IC50 is the concentration needed to halve the response being measured.

Turning to `O=c1cc(N2CCN(c3cccc(C(F)(F)F)c3)CC2)[nH]c(=O)n1C1CCCCC1`, the IC50 is 2.12 µM.

For the compound `O=c1cc(N2CCN(c3cccc(Cl)c3)CC2)[nH]c(=O)n1C1CCCCC1`, the half-inhibitory concentration (IC50) is 2.05 µM.

Source of the values: PubChem BioAssay AID504933 (The Scripps Research Institute Molecular Screening Center, 2011).
